Active and inactive are the calls of the source.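 Rule for the calls: active = compounds lowering caspase luminescence whose fitted AC50 is at most ten times their top valid dose; inconclusive = flat partial inhibition or a poor quality curve fit; inactive = the rest.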
Assay: suppressors of cytokine-driven caspase-3/7 activity, dose response, orthogonal assay for beta-cell apoptosis inhibitor project, INS-1E rat cells, dry powder, set 2 (AID 488936)
Details: INS-1E cytokine-induced caspase-3/7 luminescence, 48 h; at 12 µM (top of the series)
In short: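 reagent = cytokine mix of IFN-gamma 50, TNF-alpha 25, IL-1β 10 ng/mL | material = rat INS-1E insulinoma beta cells, cytokine-induced apoptosis model | incubation = 48 h cytokine and compound exposure, 1 h detection | technique = Caspase-Glo 3/7 luminescence | evaluation = Caspase-3/7 IC50 from dose-response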

SMILES | activity change, negative = inhibition
COc1ccc(S(=O)(=O)N(C)C[C@@H]2Oc3c(NC(=O)Nc4cccc5ccccc45)cccc3C(=O)N([C@@H](C)CO)C[C@H]2C)cc1C | -20.2% (inactive)

Same assay, conditions: INS-1E cytokine-induced caspase-3/7 luminescence, 48 h; at 23.5 µM (top of the series)

SMILES | activity change, negative = inhibition
Cc1ccc(S(=O)(=O)N(C)C[C@@H]2Oc3c(NC(=O)Nc4cccc5ccccc45)cccc3C(=O)N([C@H](C)CO)C[C@H]2C)cc1 | -12.7% (inactive)
COc1ccc(S(=O)(=O)N(C)C[C@@H]2Oc3c(NC(=O)Nc4ccc(F)cc4)cccc3C(=O)N([C@@H](C)CO)C[C@H]2C)cc1 | -9.69% (inactive)
C[C@@H]1CN([C@@H](C)CO)C(=O)c2cccc(NC(=O)Nc3cccc4ccccc34)c2O[C@H]1CN(C)C(=O)Nc1ccccc1 | 14.9% (inactive)
COc1ccc(S(=O)(=O)N(C)C[C@@H]2Oc3c(NS(=O)(=O)c4ccc(C)cc4)cccc3C(=O)N([C@@H](C)CO)C[C@H]2C)cc1 | -2.16% (inactive)
COc1ccc(S(=O)(=O)N(C)C[C@@H]2Oc3c(NC(=O)C4CC4)cccc3C(=O)N([C@@H](C)CO)C[C@H]2C)cc1 | -6.93% (inactive)

Same assay, conditions: INS-1E cytokine-induced caspase-3/7 luminescence, 48 h; at 26 µM (top of the series)

SMILES | activity change, negative = inhibition
COc1ccc(S(=O)(=O)N(C)C[C@@H]2Oc3c(NC(=O)c4ccncc4)cccc3C(=O)N([C@@H](C)CO)C[C@H]2C)cc1 | -4.94% (inactive)
C[C@@H]1CN([C@@H](C)CO)C(=O)c2cccc(NC(=O)Nc3cccc4ccccc34)c2O[C@H]1CN(C)S(=O)(=O)c1cccc(F)c1 | 6.97% (inactive)
N#Cc1ccc2cc(Br)c(C(F)(F)P(=O)(O)O)cc2c1 | -14.1% (inactive)
COc1ccc(S(=O)(=O)N(C)C[C@@H]2Oc3c(NC(=O)Nc4cccc5ccccc45)cccc3C(=O)N([C@H](C)CO)C[C@@H]2C)cc1 | -4.27% (inactive)
Cc1ccc(S(=O)(=O)N(C)C[C@H]2Oc3c(NC(=O)Nc4cccc5ccccc45)cccc3C(=O)N([C@@H](C)CO)C[C@@H]2C)cc1 | 29.7% (inactive)
COc1ccc(S(=O)(=O)N(C)C[C@@H]2Oc3c(NC(=O)Nc4cccc5ccccc45)cccc3C(=O)N([C@@H](C)CO)C[C@@H]2C)cc1 | -6.51% (inactive)
CNC[C@@H]1Oc2c(NC(=O)Nc3cccc4ccccc34)cccc2C(=O)N([C@@H](C)CO)C[C@H]1C | -6.33% (inactive)
COc1ccc(S(=O)(=O)N(C)C[C@@H]2Oc3c(NC(=O)Nc4cccc5ccccc45)cccc3C(=O)N([C@@H](C)CO)C[C@H]2C)c(OC)c1 | -12.9% (inactive)
COc1ccc(S(=O)(=O)N(C)C[C@@H]2Oc3c(NC(=O)Nc4cccc5ccccc45)cccc3C(=O)N([C@@H](C)CO)C[C@H]2C)cc1 | -10.2% (inactive)
C[C@@H]1CN([C@@H](C)CO)C(=O)c2cccc(NC(=O)Nc3ccc(F)cc3)c2O[C@H]1CN(C)S(=O)(=O)c1ccc(F)cc1 | -8.56% (inactive)
Cc1ccc(S(=O)(=O)N(C)C[C@@H]2Oc3c(NC(=O)Nc4ccccc4)cccc3C(=O)N([C@H](C)CO)C[C@H]2C)cc1 | -10.7% (inactive)
Cc1ccc(S(=O)(=O)N(C)C[C@@H]2Oc3c(NC(=O)Nc4ccc(F)cc4)cccc3C(=O)N([C@@H](C)CO)C[C@H]2C)cc1 | -11% (inactive)
COc1ccc(S(=O)(=O)N(C)C[C@H]2Oc3c(NC(=O)Nc4cccc5ccccc45)cccc3C(=O)N([C@@H](C)CO)C[C@@H]2C)cc1 | -9.65% (inactive)
C[C@@H]1CN([C@@H](C)CO)C(=O)c2cccc(NC(=O)Nc3cccc4ccccc34)c2O[C@H]1CN(C)S(=O)(=O)c1ccccc1 | 6.84% (inactive)
C[C@@H]1CN([C@@H](C)CO)C(=O)c2cccc(NC(=O)Nc3cccc4ccccc34)c2O[C@H]1CN(C)S(=O)(=O)c1ccc2c(c1)OCCCO2 | 0.778% (inactive)
Cc1noc(C)c1NC(=O)N(C)C[C@@H]1Oc2c(NC(=O)Nc3cccc4ccccc34)cccc2C(=O)N([C@@H](C)CO)C[C@H]1C | -0.569% (inactive)
COc1ccc(S(=O)(=O)N(C)C[C@@H]2Oc3ccc(NC(=O)Nc4cccc5ccccc45)cc3C(=O)N([C@@H](C)CO)C[C@H]2C)cc1 | 5.17% (inactive)
COc1ccc(S(=O)(=O)N(C)C[C@@H]2Oc3c(NC(=O)Nc4cccc5ccccc45)cccc3C(=O)N([C@@H](C)CO)C[C@H]2C)cc1F | 5.84% (inactive)
COc1ccc(S(=O)(=O)N(C)C[C@@H]2Oc3c(NC(=O)Nc4ccc(F)cc4)cccc3C(=O)N([C@H](C)CO)C[C@H]2C)cc1 | -6.01% (inactive)
C[C@@H]1CN([C@@H](C)CO)C(=O)c2cccc(NC(=O)Nc3cccc4ccccc34)c2O[C@H]1CN(C)C(=O)NC1CCCCC1 | 27.4% (inactive)
COc1ccc(S(=O)(=O)N(C)C[C@@H]2Oc3c(NC(=O)C4CCCCC4)cccc3C(=O)N([C@@H](C)CO)C[C@H]2C)cc1 | -7.12% (inactive)
COc1ccc(S(=O)(=O)Nc2cccc3c2O[C@@H](CN(C)S(=O)(=O)c2ccc(OC)cc2)[C@H](C)CN([C@@H](C)CO)C3=O)cc1 | -1.2% (inactive)
COc1ccc(S(=O)(=O)N(C)C[C@@H]2Oc3c(NC(=O)Nc4cccc5ccccc45)cccc3C(=O)N([C@@H](C)CO)C[C@H]2C)cc1Cl | 12.6% (inactive)
COc1ccc(S(=O)(=O)N(C)C[C@@H]2Oc3c(NS(C)(=O)=O)cccc3C(=O)N([C@@H](C)CO)C[C@H]2C)cc1 | -6.62% (inactive)

SMILES | activity change, negative = inhibition
COc1ccc(NC(=O)N(C)C[C@@H]2Oc3c(NC(=O)Nc4cccc5ccccc45)cccc3C(=O)N([C@@H](C)CO)C[C@H]2C)cc1 | 18.3% (inactive)
C[C@@H]1CN([C@@H](C)CO)C(=O)c2cccc(NC(=O)Nc3cccc4ccccc34)c2O[C@H]1CN(C)S(=O)(=O)c1ccc2c(c1)OCC2 | 3.67% (inactive)
C[C@@H]1CN([C@@H](C)CO)C(=O)c2cccc(NC(=O)Nc3cccc4ccccc34)c2O[C@H]1CN(C)S(C)(=O)=O | -7.6% (inactive)
COc1ccc(S(=O)(=O)N(C)C[C@@H]2Oc3c(NC(=O)Nc4ccc5c(c4)OCO5)cccc3C(=O)N([C@@H](C)CO)C[C@H]2C)cc1 | -4.99% (inactive)
COc1ccc(S(=O)(=O)N(C)C[C@@H]2Oc3c(NC(=O)Nc4cccc5ccccc45)cccc3C(=O)N([C@@H](C)CO)C[C@H]2C)cc1OC | -11.6% (inactive)
C[C@@H]1CN([C@@H](C)CO)C(=O)c2cccc(NC(=O)Nc3cccc4ccccc34)c2O[C@H]1CN(C)S(=O)(=O)c1ccc2c(c1)oc(=O)n2C | 0.941% (inactive)
C[C@@H]1CN([C@@H](C)CO)C(=O)c2cccc(NC(=O)Nc3cccc4ccccc34)c2O[C@H]1CN(C)S(=O)(=O)c1cn(C)cn1 | -1.53% (inactive)
Cc1ccc(S(=O)(=O)N(C)C[C@@H]2Oc3c(NC(=O)Nc4ccc(F)cc4)cccc3C(=O)N([C@H](C)CO)C[C@H]2C)cc1 | -5.96% (inactive)
C[C@@H]1CN([C@H](C)CO)C(=O)c2cccc(NC(=O)Nc3ccccc3)c2O[C@H]1CN(C)S(=O)(=O)c1ccc(F)cc1 | -4.27% (inactive)
C[C@@H]1CN([C@H](C)CO)C(=O)c2cccc(NC(=O)Nc3cccc4ccccc34)c2O[C@H]1CN(C)S(=O)(=O)c1ccc(Cl)cc1 | -4.82% (inactive)
C[C@@H]1CN([C@@H](C)CO)C(=O)c2cccc(NC(=O)Nc3cccc4ccccc34)c2O[C@H]1CN(C)CC1CC1 | -6.43% (inactive)
COc1ccc(S(=O)(=O)N(C)C[C@@H]2Oc3c(NC(=O)Nc4ccccc4)cccc3C(=O)N([C@H](C)CO)C[C@H]2C)cc1 | -7.43% (inactive)
COc1ccc(S(=O)(=O)N(C)C[C@@H]2Oc3c(NS(=O)(=O)c4ccc(F)cc4)cccc3C(=O)N([C@@H](C)CO)C[C@H]2C)cc1 | -9.27% (inactive)
Cc1ccc(S(=O)(=O)N(C)C[C@@H]2Oc3c(NC(=O)Nc4ccccc4)cccc3C(=O)N([C@@H](C)CO)C[C@H]2C)cc1 | -11.7% (inactive)
C[C@@H]1CN([C@@H](C)CO)C(=O)c2cccc(NC(=O)Nc3cccc4ccccc34)c2O[C@H]1CN(C)S(=O)(=O)c1ccc2c(c1)OCO2 | -4.01% (inactive)
COc1ccc(S(=O)(=O)N(C)C[C@@H]2Oc3c(NS(=O)(=O)c4ccccc4)cccc3C(=O)N([C@@H](C)CO)C[C@H]2C)cc1 | -6.46% (inactive)
C[C@@H]1CN([C@@H](C)CO)C(=O)c2cccc(NC(=O)Nc3cccc4ccccc34)c2O[C@H]1CN(C)C(=O)Nc1ccc2c(c1)OCO2 | 32.4% (inactive)
COc1ccc(S(=O)(=O)N(C)C[C@@H]2Oc3c(NC(=O)Nc4ccc(C(F)(F)F)cc4)cccc3C(=O)N([C@@H](C)CO)C[C@H]2C)cc1 | 13.3% (inactive)
C[C@@H]1CN([C@@H](C)CO)C(=O)c2cccc(NC(=O)Nc3cccc4ccccc34)c2O[C@H]1CN(C)S(=O)(=O)c1ccccc1F | 21.8% (inactive)
COc1ccc(S(=O)(=O)N(C)C[C@@H]2Oc3c(NC(=O)Nc4c(C)noc4C)cccc3C(=O)N([C@@H](C)CO)C[C@H]2C)cc1 | -11.7% (inactive)
COc1ccc(S(=O)(=O)N(C)C[C@@H]2Oc3c(NC(=O)c4cnccn4)cccc3C(=O)N([C@@H](C)CO)C[C@H]2C)cc1 | -2.35% (inactive)
COc1cccc(S(=O)(=O)N(C)C[C@@H]2Oc3c(NC(=O)Nc4cccc5ccccc45)cccc3C(=O)N([C@@H](C)CO)C[C@H]2C)c1 | 14.2% (inactive)
C[C@@H]1CN([C@H](C)CO)C(=O)c2cccc(NC(=O)Nc3ccccc3)c2O[C@H]1CN(C)S(=O)(=O)c1ccc(Cl)cc1 | -6.09% (inactive)

From PubChem BioAssay AID488936 (Broad Institute, 2010)
